Measured values taken from ChEMBL document CHEMBL1143014, “Cytotoxic activity of some natural and synthetic ent-kauranes” (J Nat Prod, 2007).

What was measured:
Type in all cases: cell-based
KB = test: Cytotoxicity against human KB cells after 72 hrs; conditions: for EC50: Homo sapiens, KB; for Activity: human, kb
How it was run: (§1)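 Sulforhodamine B assay run per the NCI procedure. Cells grown at 37 °C, humidified 5% CO2, in RPMI-1640 with 25 mM HEPES, […], 10% (v/v) FBS and 100 µg/mL kanamycin. Compounds dissolved in DMSO (final ≤1% v/v) and applied continuously for 72 h. EC50 is the concentration cutting cell number by 50%, interpolated from dose-response data. Assays run in triplicate. Doxorubicin served as positive control.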

1A9 = test: Cytotoxicity against human 1A9 cells after 72 hrs; conditions: for EC50: Homo sapiens, 1A9, 72 h; for Activity: human, 1a9, 72 h; how it was run: as §1
[1] = Cytotoxicity against human multidrug-resistant KB-VIN cells after 72 hrs; conditions: for EC50: Homo sapiens, KBVIN; for Activity: human, kb-vin; how it was run: as §1
MCF7 = test: Cytotoxicity against human MCF7 cells after 72 hrs; conditions: for EC50: Homo sapiens, MCF7, 72 h; for Activity: human, mcf7, 72 h; how it was run: as §1
PC-3 = test: Cytotoxicity against human PC3 cells after 72 hrs; conditions: for EC50: Homo sapiens, PC-3, 72 h; for Activity: human, pc-3, 72 h; how it was run: as §1
A549 = test: Cytotoxicity against human A549 cells after 72 hrs; conditions: for EC50: Homo sapiens, A549, 72 h; for Activity: human, a549, 72 h; how it was run: as §1

Structure (SMILES) | EC50 (KB) [nM] | EC50 (1A9) [nM] | EC50 [1] [µM] | EC50 (MCF7) [µM] | EC50 (PC-3) [nM] | EC50 (A549) [nM] | Activity (KB) | Activity (1A9) | Activity [1] | Activity (MCF7) | Activity (PC-3) | Activity (A549)
C=C1C(=O)[C@@]23CCC4[C@H](C(=O)OC)C[C@@H](OC(C)=O)C[C@@]4(C)[C@@H]2CC[C@@H]1C3 (some centres not stated) | 3600 | 500 | 4 | 0.9 | 1400 | 3300 | – | – | – | – | – | –
C=C1[C@@H]2CC[C@@H]3[C@@](CCC4[C@H](C(=O)OC)C/C(=N\NS(=O)(=O)c5ccc(C)cc5)C[C@]43C)(C2)[C@@H]1O (some centres not stated) | 18100 | 7500 | 20.4 | 18 | 15800 | 24500 | – | – | – | – | – | –
C=C1C(=O)[C@@]23CCC4[C@H](C(=O)OC)CC(=O)C[C@@]4(C)[C@@H]2CC[C@@H]1C3 (some centres not stated) [ATRACTYLIGENIN METHYL ESTER] | 1600 | 200 | 1.6 | 1 | 1100 | 3400 | – | – | – | – | – | –
COc1cccc2c1C(=O)c1c(O)c3c(c(O)c1C2=O)C[C@@](O)(C(=O)CO)C[C@@H]3O[C@H]1C[C@H](N)[C@H](O)[C@H](C)O1 [DOXORUBICIN] | 400 | 100 | 1.7 | 0.2 | 2000 | 900 | – | – | – | – | – | –
C=C1C(=O)[C@@]23CCC4[C@H](C(=O)OC)C[C@@H](OC(=O)[C@H](O)[C@@H](NC(=O)c5ccccc5)c5ccccc5)C[C@@]4(C)[C@@H]2CC[C@@H]1C3 (some centres not stated) | 2600 | 400 | 3.5 | 1.5 | 600 | 1700 | – | – | – | – | – | –
C=C1[C@@H]2CC[C@@H]3[C@@](CCC4[C@H](C(=O)OC)C[C@@H](O)C[C@]43C)(C2)[C@@H]1O (some centres not stated) [ATRACTYLIGENIN METHYL ESTER] | – | – | – | – | – | – | Not Active | Not Active | Not Active | Not Active | Not Active | Not Active
C=C1C(=O)[C@@]23CCC4[C@H](C(=O)OC)CCC[C@@]4(C)[C@@H]2CC[C@@H]1C3 (some centres not stated) | 1300 | 700 | 1.3 | 5 | 3100 | 4400 | – | – | – | – | – | –
C=C1C(=O)[C@@]23CCC4[C@H](C(=O)OC)C[C@@H](O)C[C@@]4(C)[C@@H]2CC[C@@H]1C3 (some centres not stated) | 1500 | 300 | 2.6 | 2 | 4000 | 1000 | – | – | – | – | – | –
C=C1C(=O)[C@@]23CCC4[C@H](C(=O)OC)C[C@@H](OC(=O)c5ccc6c(c5)OCO6)C[C@@]4(C)[C@@H]2CC[C@@H]1C3 (some centres not stated) | 1100 | 3000 | 3 | 21.4 | 9200 | 19000 | – | – | – | – | – | –
C=C1[C@@H]2CC[C@@H]3[C@@](CCC4[C@H](C(=O)O)C[C@@H](O)C[C@]43C)(C2)[C@@H]1O (some centres not stated) [ATRACTYLIGENIN] | – | – | – | – | – | – | Not Active | Not Active | Not Active | Not Active | Not Active | Not Active
C=C1C(=O)[C@@]23CCC4[C@H](C(=O)OC)C[C@@H](OC(=O)[C@@H]5OC(c6ccccc6)=N[C@H]5c5ccccc5)C[C@@]4(C)[C@@H]2CC[C@@H]1C3 (some centres not stated) | 3000 | 1800 | 4.8 | 11.8 | 2200 | 2200 | – | – | – | – | – | –
C=C1C(=O)[C@@]23CCC4[C@H](C(=O)OC)C[C@@H](OS(=O)(=O)c5ccc(C)cc5)C[C@@]4(C)[C@@H]2CC[C@@H]1C3 (some centres not stated) | 1400 | 500 | 3.5 | 4.3 | 2600 | 2300 | – | – | – | – | – | –
